Molecules are shown by their SMILES. Values joined by “and” are separate entries in the source; they are usually repeats but may differ in a detail not shown here. Equal values may be shown once. Active and inactive are the calls of the source. No cut-off for these calls is given here.

A short description of data set [1]: The compound was tested for toxicity using MTT cytotoxicity assay in Hela cell culture, activity expressed as LD50 value. Format: cell-based. The conditions noted are these: human, HeLa cells; read-out: LD50 (the source's name). Put shortly: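 HeLa cells in culture exposed to a range of compound concentrations; viability read out with MTT dye; LD50 derived from the concentration series.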
A general note: Tetrazolium dyes change colour on reduction, which living cells bring about.

In data set [2] the target is Human immunodeficiency virus type 1 integrase (Human immunodeficiency virus 1, UniProt Q7ZJM1). Kind of data set: Inhibitory activity against integrase as yield of terminal cleavage products. Put shortly:
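Purified HIV-1 integrase incubated with an end-labeled substrate oligonucleotide across a compound titration. Products separated by electrophoresis and visualized by autoradiography; terminal cleavage product quantitated relative to positive control without inhibitor.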

Data set [3] has as its system Molluscum contagiosum virus. Kind of data set: The relaxation activity of MCV topoisomerase was assayed at 500 electrophoresis; No Inhibition. It is filed as functional, organism-based. Put shortly:
(§1)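 Type 1B topoisomerase of molluscum contagiosum virus; relaxation of supercoiled plasmid DNA monitored by mobility shift on agarose gel electrophoresis.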

Data set [4] relates to Molluscum contagiosum virus. The data set can be described thus: The relaxation activity of MCV topoisomerase was assayed at 100 electrophoresis; No Inhibition. It is filed as functional, organism-based. In short, it runs like this: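 Counterscreen against the type 1B topoisomerase of molluscum contagiosum virus (MCV). Relaxation of supercoiled plasmid DNA was followed by the change in its mobility on agarose gel electrophoresis, with compound present.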

For data set [5], the system named is Molluscum contagiosum virus. The data set can be described thus: The relaxation activity of MCV topoisomerase was assayed at 170 electrophoresis; No Inhibition. Format: functional, organism-based. Put shortly:
as §1

Data set [6] concerns Human immunodeficiency virus 1. Kind of data set: The compound was tested in vitro for inhibition of PIC (preintegrated complexes) from HIV-1 infected cells. Format: functional. Put shortly: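 Preintegration complexes isolated from HIV-1-infected cells used as integration source; mixed with naked DNA target and incubated 37 °C for 1 h in presence of compound.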

Human immunodeficiency virus type 1 integrase, sequence (Q7ZJM1 whole entry): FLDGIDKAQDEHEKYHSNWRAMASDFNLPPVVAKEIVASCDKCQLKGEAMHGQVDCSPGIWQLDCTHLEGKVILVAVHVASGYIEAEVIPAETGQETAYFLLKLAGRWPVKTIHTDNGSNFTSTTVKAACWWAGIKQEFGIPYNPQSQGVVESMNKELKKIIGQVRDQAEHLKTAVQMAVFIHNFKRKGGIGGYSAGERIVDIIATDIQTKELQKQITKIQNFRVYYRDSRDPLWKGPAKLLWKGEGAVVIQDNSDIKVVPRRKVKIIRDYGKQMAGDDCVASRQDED

Consider `COc1ccc(-c2c3n(c4c(=O)oc5cc(OS(=O)(=O)O)c(OC)cc5c24)C(O)Cc2c-3cc(OC)c(OC)c2OC)cc1O` (centres undefined), for which, in data set [1], the CC50 came out at 130 µM. For the same compound, the IC50 (in general, the concentration that inhibits the measured activity by half) in data set [2] is 73 µM and 51 µM. For the same compound, the inhibition result in data set [3] is “inactive”.

As to `COc1ccc(-c2c3n(c4c(=O)oc5cc(OS(=O)(=O)O)c(OC)cc5c24)CCc2cc(OC)c(OC)cc2-3)cc1O`, in data set [1], the CC50 turned out to be 145 µM. Moreover, in data set [2], the IC50 is 34 µM and 25 µM. Also, the inhibition result in data set [3] was “inactive”.

Consider `COc1ccc(-c2c3n(c4c(=O)oc5cc(O)c(OC)cc5c24)CCc2c-3cc(OC)c(OC)c2OC)cc1O`, for which the CC50 in data set [1] was found to be 27 µM. Besides, in data set [2], the IC50 was 27 µM and 24 µM. Further, in data set [4], the inhibition result was “inactive”.

As for `COc1ccc(-c2c3c4cc(OC)c(O)cc4oc(=O)c3n3ccc4c(OC)c(OC)c(OC)cc4c23)cc1O`, the CC50 in data set [1] is 28 µM. Also, in data set [2], the IC50 is 19 µM and 14 µM. Moreover, in data set [5], the inhibition result is “inactive”.

Regarding `COc1ccc(-c2c3c4cc(OC)c(O)cc4oc(=O)c3n3ccc4cc(O)c(OC)cc4c23)cc1O`, in data set [1], the CC50 turned out to be 5 µM. The IC50 in data set [2] was 18 µM and 19 µM. In addition, in data set [4], the inhibition entry was “inactive”.

As for `COc1ccc(-c2c3c4cc(OC)c(OS(=O)(=O)O)cc4oc(=O)c3n3ccc4cc(OC)c(OC)cc4c23)cc1O`, the CC50 in data set [1] was found to be 274 µM. Further, the 50% inhibitory concentration (IC50) in data set [2] is 16 µM and 22 µM; in data set [6] it was 88 µM. Further, in data set [5], the inhibition result is “inactive”.

Values taken from ChEMBL document CHEMBL1132222, “Lamellarin alpha 20-sulfate, an inhibitor of HIV-1 integrase active against HIV-1 virus in cell culture” (J Med Chem, 1999).
